Shown are actives, neighbours in structure and some others; about 2% of the full set was active somewhere.
M5 PAM: human M5 muscarinic receptor positive allosteric modulators, primary screen, CHO-K1 cells, Fluo-8 calcium fluorescence; CHO-K1 hM5, ACh EC20 PAM; 0% = ACh EC20, 100% = ACh EC100; AID 624038, 2012; Muscarinic acetylcholine receptor M5 (Homo sapiens), P08912; activation, % at 3 µM; hit rate 0.3% among 360,000;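 active = activation above the run cutoff, the mean activation of all test compounds plus 3 SD, cut at about 18% in these data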
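system = human M5 receptor in CHO-K1 cells | compound = one concentration, 3 µM final (nominal) | schedule = Post-acetylcholine fluorescence recording 140 s | signal = Fluo-8 calcium dye fluorescence, kinetic read | benchmarks = low control EC20 acetylcholine (0%), high control EC100 acetylcholine (100%) | repeats = singlicate, one well per test compound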
CHRM5 antagonist: human M5 muscarinic receptor antagonists, primary screen, CHO cells, Fluo-8 calcium fluorescence; CHO-hM5 cells, ACh EC80; inhibition, % at 3 µM; hit rate 0.59% among 360,000; AID 624040, 2012;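 active = inhibition above a per-plate cutoff, the mean of that plate's test compounds plus 3 SD, cut at about 27% in these data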
CHRM5 agonist: human M5 muscarinic receptor agonists, primary screen, CHO-K1 cells, Fluo-8 calcium fluorescence | Muscarinic acetylcholine receptor M5 (Homo sapiens), P08912 | CHO-K1 hM5 cells; 0% DMSO wells, 100% maximal acetylcholine response | activation, % at 3 µM | hit rate 0.19% among 360,000 | AID 624037, 2012;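 active = activation above the run's mean over test compounds plus 3 SD, cut at about 23% in these data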;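 note: signal is peak over basal fluorescence ratio across the kinetic read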
CHRM1 antagonist: human M1 muscarinic receptor antagonists, primary screen, CHO-K1 cells, Fluo-8 calcium fluorescence, 1536-well. Muscarinic acetylcholine receptor M1 (Homo sapiens), P11229. CHO-K1 hM1, ACh EC80 antagonist. inhibition, % at 3 µM. hit rate 1.3% among 360,000;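 active = percent inhibition above its own plate's cutoff, namely the mean of that plate's compound wells plus 3 SD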;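 note: peak over basal fluorescence ratio during 140 s after agonist addition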
Target sequence (P11229 whole entry, looked up): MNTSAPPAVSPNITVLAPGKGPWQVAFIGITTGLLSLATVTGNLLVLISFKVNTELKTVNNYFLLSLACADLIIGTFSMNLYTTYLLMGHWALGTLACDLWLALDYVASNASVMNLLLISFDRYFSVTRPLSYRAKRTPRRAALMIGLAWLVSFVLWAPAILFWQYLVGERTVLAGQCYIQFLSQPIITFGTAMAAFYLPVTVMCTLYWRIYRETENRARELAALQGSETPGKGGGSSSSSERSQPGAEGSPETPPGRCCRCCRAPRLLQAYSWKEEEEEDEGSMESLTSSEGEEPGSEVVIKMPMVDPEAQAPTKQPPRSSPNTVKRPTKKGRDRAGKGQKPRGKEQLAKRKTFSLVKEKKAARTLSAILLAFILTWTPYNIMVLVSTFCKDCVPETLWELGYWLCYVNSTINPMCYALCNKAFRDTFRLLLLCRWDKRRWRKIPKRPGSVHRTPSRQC
CHRM1 agonist: human M1 muscarinic receptor agonists, primary screen, Fluo-8 calcium fluorescence, CHO-K1 cells, HTS | CHO-K1 hM1, agonist mode; 0% DMSO, 100% acetylcholine EC100 | activation, % at 3 µM | hit rate 0.33% among 360,000 | Muscarinic acetylcholine receptor M1 (Homo sapiens), P11229;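 active = activation above the run's mean compound activation plus 3 SD, cut at about 16% in these data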;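 note: peak over basal fluorescence ratio within a 140 s kinetic read after compound addition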
M1 PAM: human M1 muscarinic receptor positive allosteric modulators, primary screen, CHO-K1 cells, Fluo-8 calcium fluorescence, 1536-well; hit rate 0.088% among 360,000; AID 588819, 2011; activation, % at 3 µM; CHO-K1 hM1, ACh EC20; 0% = ACh EC20, 100% = maximal ACh; Muscarinic acetylcholine receptor M1 (Homo sapiens), P11229; in the data active = activation above about 19%, passing the limit was not always enough
Of the large screens only hits and unclear results are named; the others gave an inactive call.

Cc1cc(C)nc(/N=C(\N)Nc2ccc(OCCC(C)C)cc2)n1	CHRM5 antagonist 76, CHRM5 agonist 64, CHRM1 antagonist 84, CHRM1 agonist 33
Cc1ccc(-c2ccc3c(c2)O[C@H](CN(C)C(=O)Nc2ccc(C(F)(F)F)cc2)[C@H](C)CN([C@H](C)CO)S3(=O)=O)cc1	none
Cc1ccc(C(=O)NNC(=O)c2ccco2)cc1	none
CN1C(=O)c2ccccc2Cc2c(NCc3ccccc3)ncnc21	none
O=C(CCN=C1NS(=O)(=O)c2ccccc21)OCC(=O)c1ccc(F)cc1	none
COc1ccc(-c2noc(CCCCC(=O)N3CCN(c4cc(C)ccc4C)CC3)n2)cc1	CHRM5 antagonist 32
CCCNC(=O)C1(C)CCCN(C(=O)C2(c3ccc(Cl)cc3)CCCC2)C1 (stereo not given)	none
CCOc1ccccc1N(C)S(=O)(=O)c1ccc2c(c1)CC(C)N2C(=O)C1CC1 (stereo not given)	none
O=S(=O)(NCCN1CCCC1)c1ccc(C(F)(F)F)cc1	none
OC[C@@H]1CN(Cc2cccs2)C[C@H](n2cnc3c(N4CCOCC4)ncnc32)O1	none
Cc1ccc(-c2nc(CSCC(=O)NCCCN3CCOCC3)c(C)o2)cc1	none
Cc1ccnc(SCC(=O)Nc2sc3c(c2C#N)CCCC3)n1	CHRM5 antagonist 30
Cc1cc(N2CCN(C)CC2)ccc1NC(=O)c1cccc(S(=O)(=O)N2CCc3ccccc3C2)c1	CHRM1 antagonist 79
CCOC(=O)c1ccc(NC(=O)c2ccc(C)c(S(=O)(=O)N3CCOCC3)c2)cc1	CHRM5 antagonist 28.9, CHRM1 antagonist 50.5
COc1cc(OC)cc(C(=O)Nc2nc(CC(=O)NCc3ccccc3OC)cs2)c1	CHRM1 antagonist 29
Cc1cccc(S(=O)Cc2ccc(C(=O)N3CCN(C(=O)c4ccco4)CC3)o2)c1 (stereo not given)	M5 PAM 22
Cc1cc(C)c(OCC(=O)Nc2ccc(NC(=O)c3ccco3)cc2)c([N+](=O)[O-])c1	M5 PAM 26
C=CCNC(=S)N1CCC(Cc2ccccc2)CC1	none
Cc1ccnc2nc(C(=O)OCC(=O)N(C)C3CCCCC3)nn12	none
CCCCSCCCNC(=O)c1ccc2c(c1)N(CC)C(=O)c1ccccc1S2=O (stereo not given)	none
COc1ccc(N(CC(=O)NCCc2ccccc2)C(=O)c2csnn2)cc1OC	none
CCN1CCN(c2ccc(NC(=O)c3ccc(Cl)c(S(=O)(=O)N4CCCC4)c3)cc2)CC1	CHRM5 antagonist 55.9, CHRM1 antagonist 99.5
CCN(CC)CCOC(=O)c1ccc(NC(=O)CCCN2C(=O)/C(=C\c3cccs3)SC2=S)cc1	CHRM1 antagonist 43
COc1cc(NC(=O)c2ccc(N)nc2)cc(C(=O)Nc2cccc(C(F)(F)F)c2)c1	none
CC1CCCN(S(=O)(=O)c2ccc(NC(=O)CN3CCN(C)CC3)cc2)C1 (stereo not given)	CHRM1 antagonist 22
CCCCN(CCCC)c1ccc(C(=O)c2ccccc2C(=O)O)c(O)c1	CHRM1 agonist 37
CC1=C(C)/C(=N\OS(=O)(=O)c2ccc(C)cc2)C=CC1=O	CHRM1 antagonist 31
CCc1nc2c(OCC3CCCCC3)cccn2c1N(C)C(=O)c1ccccc1F	none
O=C(CCC1CCCN(C(=O)c2ccoc2)C1)NCc1ccc(F)c(F)c1 (stereo not given)	none
O=C(NC1CCCCC1)c1ccc(-c2cccc([N+](=O)[O-])c2)o1	none
CCN(CC)C(=O)CSc1nc2ccccc2c(=O)n1OC(C)C	M5 PAM 23
COc1ccc(C(=O)OCC(=O)NCCc2ccc(F)cc2)cc1S(=O)(=O)N1CCOCC1	CHRM1 antagonist 33.4
Cc1ccc(CNC(=O)C2=CCN(S(=O)(=O)c3ccc(C)cc3)CC2)cc1	none
CCOC(=O)c1cnc2ccc(OCC)cc2c1N1CCN(C)CC1	none
O=C(Nc1c(-c2ccccc2)[nH][nH]c1=O)c1ccc(Br)cc1	none
COc1ccccc1C(=O)C1CCCN(Cc2cccc(OCCO)c2)C1 (stereo not given)	none
Cc1cc(C(=O)NCc2cc(F)cc3c2OCOC3)nn1C	none
CCC1CCc2sc(C(=O)NCC(c3ccccc3OC)N3CCCC3)cc2C1 (stereo not given)	CHRM1 antagonist 43
Cc1cccc(OCC(=O)N(Cc2ccccc2)c2c(N)n(Cc3ccccc3)c(=O)[nH]c2=O)c1	M1 PAM 23
Cc1cccc2cc3c(N)c(C(=O)N4CCc5ccccc54)sc3nc12	CHRM1 antagonist 30
CCN1C(=O)c2ccccc2S(=O)(=O)c2ccc(C(=O)NC(C)C)cc21	none
CC(C)(C)NC(=O)CN(Cc1ccc2c(c1)OCO2)C(=O)CNS(=O)(=O)c1ccc(F)cc1	M5 PAM 27
O=C(NCc1cccc(Cl)c1)c1cc(=O)[nH]c2ccccc12	none
COc1cccc(CN2CCNC(=O)C2CC(=O)N(C)C2CCOCC2)c1OC (stereo not given)	CHRM5 antagonist 28
O=C(O)CCC(=O)NNc1nc2ccccc2nc1-c1ccccc1	M5 PAM 19
O=C(CN1CCC(N2CCCCC2)CC1)N1CCCc2ccccc21	none
CN(CCCn1ccc(N)nc1=O)Cc1ccco1	none
C#CCOCCOCCOCCNc1nc(N2CCN(C(=O)[C@H](C(C)C)n3cc(CCO)nn3)CC2)nc(N2CCN(C(=O)[C@H](CCCCN)n3cc(CCCC)nn3)CC2)n1	none
CCOc1ccc2ncc(S(=O)(=O)c3ccc(C)cc3)c(N3CCC4(CC3)OCCO4)c2c1	CHRM1 antagonist 35
COC(=O)c1cccc(NC(=S)NCc2ccc(Cl)cc2)c1	none
O=C(c1cccc(C(F)(F)F)c1)C1CCCN(Cc2ccc(OCCO)cc2)C1 (stereo not given)	CHRM1 antagonist 66
COc1ccc(OCC(=O)Nc2ccc(N3CCN(C(=O)c4ccco4)CC3)cc2)cc1	none
O=C(Nc1ccccc1N1CCN(c2ccc(F)cc2)CC1)C12CC3CC(CC(C3)C1)C2	M5 PAM 20
Fc1ccccc1-c1csc(=Nc2cccnc2)n1CCCn1ccnc1	CHRM1 antagonist 30
